Assays:
[1] = molecular target: T1, Rhodopsin kinase GRK1 (Homo sapiens) (UniProt Q15835); experiment: Inhibition of GRK1 (unknown origin) assessed as enzyme activity incubated for 15 mins by [gamma-33]ATP based scintillation counting method relative to control; set-up: scale not given: the % may be the effect or the level left
T1 sequence (whole entry): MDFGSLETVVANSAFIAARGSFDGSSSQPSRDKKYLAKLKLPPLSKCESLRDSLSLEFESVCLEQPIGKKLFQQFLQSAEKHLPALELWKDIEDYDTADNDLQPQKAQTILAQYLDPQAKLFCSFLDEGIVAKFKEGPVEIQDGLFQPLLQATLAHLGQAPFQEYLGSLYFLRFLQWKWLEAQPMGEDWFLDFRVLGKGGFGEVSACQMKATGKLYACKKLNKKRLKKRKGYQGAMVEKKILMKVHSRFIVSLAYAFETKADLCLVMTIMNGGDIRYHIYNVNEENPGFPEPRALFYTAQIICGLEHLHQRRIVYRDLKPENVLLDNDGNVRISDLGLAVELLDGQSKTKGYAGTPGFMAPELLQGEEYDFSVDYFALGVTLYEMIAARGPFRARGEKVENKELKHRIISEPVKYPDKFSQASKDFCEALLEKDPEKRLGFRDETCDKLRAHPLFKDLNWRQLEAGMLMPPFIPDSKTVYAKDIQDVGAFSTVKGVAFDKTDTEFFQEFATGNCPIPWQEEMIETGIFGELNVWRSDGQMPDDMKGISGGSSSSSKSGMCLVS

[2] = molecular target: T2, 3-phosphoinositide-dependent protein kinase 1 (Homo sapiens) (UniProt O15530); experiment: Inhibition of recombinant human N-terminal His-tagged full length PDK1 expressed in baculovirus infected Sf9 insect cells assessed as enzyme activity incubated for 15 mins by [gamma-33]ATP based scintillation counting method relative to control; set-up: scale not given: the % may be the effect or the level left
T2 sequence (whole entry): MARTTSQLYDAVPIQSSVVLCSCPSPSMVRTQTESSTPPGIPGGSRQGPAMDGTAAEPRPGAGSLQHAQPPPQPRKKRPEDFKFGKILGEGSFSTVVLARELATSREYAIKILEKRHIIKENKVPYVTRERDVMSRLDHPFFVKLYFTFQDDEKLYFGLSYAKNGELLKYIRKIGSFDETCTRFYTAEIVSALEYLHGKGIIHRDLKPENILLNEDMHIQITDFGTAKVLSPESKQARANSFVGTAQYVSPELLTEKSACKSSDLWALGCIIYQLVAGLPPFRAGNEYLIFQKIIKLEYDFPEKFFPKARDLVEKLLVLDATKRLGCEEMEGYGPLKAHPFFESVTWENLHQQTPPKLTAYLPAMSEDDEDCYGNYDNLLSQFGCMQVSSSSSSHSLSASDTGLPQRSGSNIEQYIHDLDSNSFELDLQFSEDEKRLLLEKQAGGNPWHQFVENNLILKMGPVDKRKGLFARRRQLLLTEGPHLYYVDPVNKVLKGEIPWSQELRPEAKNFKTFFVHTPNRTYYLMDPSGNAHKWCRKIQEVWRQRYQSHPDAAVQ

A2780 = experiment: Antiproliferative activity against human A2780 cells assessed as reduction in cell growth incubated for 72 hrs by MTT assay; assay type: functional, cell-based; conditions: A2780, 72 h
Procedure, shortened: (§1)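 MTT assay on MCF-7, A2780, HT29 and normal MRC5 fibroblast lines (ATCC) grown in DMEM with 10% FBS. Cells exposed to compounds for 72 h, then reduced MTT read at 570 nm.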

[3] = molecular target: T3, Ephrin type-A receptor 1 (Homo sapiens) (UniProt P21709); experiment: Inhibition of recombinant human N-terminal GST-tagged EPHA1 (569 to end residues) expressed in baculovirus infected Sf9 insect cells assessed as enzyme activity incubated for 15 mins by [gamma-33]ATP based scintillation counting method relative to control; set-up: scale not given: the % may be the effect or the level left
T3 sequence (whole entry): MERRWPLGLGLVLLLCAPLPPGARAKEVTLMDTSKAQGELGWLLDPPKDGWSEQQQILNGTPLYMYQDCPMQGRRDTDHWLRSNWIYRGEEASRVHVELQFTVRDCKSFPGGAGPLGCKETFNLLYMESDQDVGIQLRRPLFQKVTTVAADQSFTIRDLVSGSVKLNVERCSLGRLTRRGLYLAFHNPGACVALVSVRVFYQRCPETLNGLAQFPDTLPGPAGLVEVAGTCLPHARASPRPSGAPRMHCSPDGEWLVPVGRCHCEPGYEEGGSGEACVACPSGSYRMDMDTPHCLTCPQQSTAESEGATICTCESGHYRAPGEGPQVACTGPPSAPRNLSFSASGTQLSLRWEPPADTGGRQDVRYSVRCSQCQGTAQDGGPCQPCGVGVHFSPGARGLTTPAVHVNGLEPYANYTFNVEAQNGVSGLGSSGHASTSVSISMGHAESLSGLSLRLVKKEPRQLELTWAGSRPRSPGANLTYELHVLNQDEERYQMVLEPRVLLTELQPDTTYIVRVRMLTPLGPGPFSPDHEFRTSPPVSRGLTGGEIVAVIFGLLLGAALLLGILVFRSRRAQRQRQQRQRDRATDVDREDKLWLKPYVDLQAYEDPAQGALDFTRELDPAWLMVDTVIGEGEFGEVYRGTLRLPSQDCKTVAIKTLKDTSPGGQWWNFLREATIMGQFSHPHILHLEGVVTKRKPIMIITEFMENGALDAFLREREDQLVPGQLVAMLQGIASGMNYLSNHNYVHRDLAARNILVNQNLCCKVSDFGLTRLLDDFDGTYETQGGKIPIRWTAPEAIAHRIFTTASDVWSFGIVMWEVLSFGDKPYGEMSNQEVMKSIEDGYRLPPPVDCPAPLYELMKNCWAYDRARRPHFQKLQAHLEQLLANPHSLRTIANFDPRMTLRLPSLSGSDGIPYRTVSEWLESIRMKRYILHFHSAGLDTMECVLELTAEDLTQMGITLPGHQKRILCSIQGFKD

[4] = molecular target: Prostaglandin G/H synthase 1 (Homo sapiens, UniProt P23219); experiment: Inhibition of human COX1 using arachidonic acid as substrate incubated for 2 mins by ELISA method
HT-29 = experiment: Antiproliferative activity against human HT-29 cells assessed as reduction in cell growth incubated for 72 hrs by MTT assay; assay type: functional, cell-based; conditions: HT-29, 72 h; procedure, shortened: as §1
[5] = molecular target: Casein kinase I isoform alpha (Homo sapiens) (UniProt P48729); experiment: Inhibition of CK1alpha1 (unknown origin) assessed as enzyme activity incubated for 15 mins by [gamma-33]ATP based scintillation counting method relative to control; set-up: scale not given: the % may be the effect or the level left
[6] = molecular target: Glycogen synthase kinase-3 alpha (Homo sapiens) (UniProt P49840); experiment: Inhibition of recombinant human N-terminal GST-tagged full length GSK3alpha expressed in baculovirus infected Sf9 insect cells assessed as enzyme activity incubated for 15 mins by [gamma-33]ATP based scintillation counting method relative to control; set-up: scale not given: the % may be the effect or the level left
[7] = molecular target: Ribosomal protein S6 kinase alpha-5 (Homo sapiens) (UniProt O75582); experiment: Inhibition of recombinant human N-terminal GST-tagged full length MSK1 expressed in baculovirus infected Sf9 insect cells assessed as enzyme activity incubated for 15 mins by [gamma-33]ATP based scintillation counting method relative to control; set-up: scale not given: the % may be the effect or the level left
Ribosomal protein S6 kinase alpha-5 (Homo sapiens), sequence (O75582 whole entry, looked up): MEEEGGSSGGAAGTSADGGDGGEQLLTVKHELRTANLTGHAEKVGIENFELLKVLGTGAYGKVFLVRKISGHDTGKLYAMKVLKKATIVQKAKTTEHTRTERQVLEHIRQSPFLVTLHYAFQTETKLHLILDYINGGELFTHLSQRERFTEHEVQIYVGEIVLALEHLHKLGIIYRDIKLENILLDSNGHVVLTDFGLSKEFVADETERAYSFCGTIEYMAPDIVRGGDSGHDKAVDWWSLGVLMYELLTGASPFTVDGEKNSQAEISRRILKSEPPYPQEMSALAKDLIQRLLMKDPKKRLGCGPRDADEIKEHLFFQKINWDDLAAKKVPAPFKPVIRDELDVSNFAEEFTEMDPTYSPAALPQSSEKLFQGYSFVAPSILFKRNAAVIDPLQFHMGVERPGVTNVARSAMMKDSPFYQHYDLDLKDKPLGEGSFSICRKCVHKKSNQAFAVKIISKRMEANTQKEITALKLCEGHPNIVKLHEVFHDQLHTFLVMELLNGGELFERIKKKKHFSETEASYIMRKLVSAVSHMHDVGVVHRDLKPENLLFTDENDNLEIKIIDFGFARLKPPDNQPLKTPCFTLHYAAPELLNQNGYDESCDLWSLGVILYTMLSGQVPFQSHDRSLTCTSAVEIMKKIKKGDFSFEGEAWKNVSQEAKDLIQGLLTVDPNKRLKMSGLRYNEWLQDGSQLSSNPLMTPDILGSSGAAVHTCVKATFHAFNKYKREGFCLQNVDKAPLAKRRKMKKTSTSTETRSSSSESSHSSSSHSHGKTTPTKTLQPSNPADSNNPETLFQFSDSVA

Glycogen synthase kinase-3 alpha (Homo sapiens), sequence (P49840 2-483 limits assumed): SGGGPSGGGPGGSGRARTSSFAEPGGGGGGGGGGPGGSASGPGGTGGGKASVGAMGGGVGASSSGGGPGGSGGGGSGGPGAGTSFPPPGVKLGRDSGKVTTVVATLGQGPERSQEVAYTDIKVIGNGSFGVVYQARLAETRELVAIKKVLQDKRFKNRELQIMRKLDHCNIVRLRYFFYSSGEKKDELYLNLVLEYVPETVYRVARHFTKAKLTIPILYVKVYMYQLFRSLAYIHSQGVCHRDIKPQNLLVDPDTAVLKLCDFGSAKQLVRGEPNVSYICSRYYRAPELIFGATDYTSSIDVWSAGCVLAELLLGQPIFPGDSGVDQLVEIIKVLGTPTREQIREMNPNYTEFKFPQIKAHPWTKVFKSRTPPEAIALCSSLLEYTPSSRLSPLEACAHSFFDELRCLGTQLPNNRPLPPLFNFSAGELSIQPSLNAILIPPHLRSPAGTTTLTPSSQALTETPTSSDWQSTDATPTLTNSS
Casein kinase I isoform alpha (Homo sapiens), sequence (P48729 2-337 limits assumed): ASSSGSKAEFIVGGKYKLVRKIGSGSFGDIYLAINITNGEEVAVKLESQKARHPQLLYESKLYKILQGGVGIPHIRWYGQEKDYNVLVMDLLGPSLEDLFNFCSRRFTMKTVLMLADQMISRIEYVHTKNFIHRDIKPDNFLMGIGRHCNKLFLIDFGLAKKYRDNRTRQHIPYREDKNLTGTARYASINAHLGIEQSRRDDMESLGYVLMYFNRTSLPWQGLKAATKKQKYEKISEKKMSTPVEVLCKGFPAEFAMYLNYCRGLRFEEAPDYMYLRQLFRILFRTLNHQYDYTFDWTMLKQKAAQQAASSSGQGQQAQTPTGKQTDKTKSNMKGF
Prostaglandin G/H synthase 1, sequence (P23219 whole entry): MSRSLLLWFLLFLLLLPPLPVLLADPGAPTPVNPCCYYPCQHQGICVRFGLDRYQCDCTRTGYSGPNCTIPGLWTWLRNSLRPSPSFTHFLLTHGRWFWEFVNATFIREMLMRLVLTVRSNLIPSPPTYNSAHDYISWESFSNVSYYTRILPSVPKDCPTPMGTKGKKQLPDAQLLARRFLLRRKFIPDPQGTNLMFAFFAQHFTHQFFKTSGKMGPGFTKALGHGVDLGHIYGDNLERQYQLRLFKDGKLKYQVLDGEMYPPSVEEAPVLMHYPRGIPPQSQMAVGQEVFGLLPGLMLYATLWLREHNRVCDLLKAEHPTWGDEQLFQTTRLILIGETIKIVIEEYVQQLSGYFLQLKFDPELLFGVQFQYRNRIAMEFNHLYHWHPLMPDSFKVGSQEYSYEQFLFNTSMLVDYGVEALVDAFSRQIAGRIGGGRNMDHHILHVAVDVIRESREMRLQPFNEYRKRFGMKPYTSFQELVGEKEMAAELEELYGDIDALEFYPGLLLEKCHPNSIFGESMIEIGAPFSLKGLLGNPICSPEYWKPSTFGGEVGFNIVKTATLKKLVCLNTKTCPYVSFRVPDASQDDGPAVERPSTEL

Row | Compound | Activity [1] [%] | Activity [2] [%] | IC50 (A2780) [µM] | Activity [3] [%] | IC50 [4] [µM] | IC50 (HT-29) [µM] | Activity [5] [%] | Activity [6] [%] | Activity [7] [%]
1 | CCC1SCC(=O)N1c1c(C#N)c2n(c1C(=O)Nc1ccccc1)CCC2 (stereo not drawn) | -9 | -11 | 0.22 | 4 | 43.7 | 0.6 | -16 | -12 | -23
2 | CC/C=N/c1c(C#N)c2n(c1C(=O)Nc1ccccc1)CCC2 | -10 | -15 | 15.6 | -5 | > 100 | 0.2 | -23 | -24 | -22
3 | Cc1ccc(NC(=O)c2ccc(CN3CCN(C)CC3)cc2)cc1Nc1nccc(-c2cccnc2)n1 | 2 | 34 |  | 22 |  |  | 0 | -1 | 49
4 | CC(C)C/C=N/c1c(C#N)c2n(c1C(=O)Nc1ccc(Br)cc1)CCC2 | 1 | 28 | 0.52 | 25 | > 100 | 0.67 | 6 | -3 | 29
